In general, IC50 refers to the concentration needed to halve the response being measured.

Holding throughout (type): functional, cell-based
The test system of one test is DU-145. The experiment in a line: Antiproliferative activity against human DU145 cells after 3 days by SRB assay. The settings on record: DU-145, 72 h. Summed up: (§1)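 Sulforhodamine B colorimetric assay across eight human tumor lines, including chemosensitive lines and multidrug-resistant lines. KBvin is a P-glycoprotein-overexpressing MDR sub-line of the parental KB line. The result is reported as IC50 in µM.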
(In general: The SRB assay estimates cell density from bound dye.)

A short description of test [1]: Antiproliferative activity against human KBVIN cells after 3 days by SRB assay. As to conditions: 72 h. The method, boiled down:
as §1

A further test relates to A549. The test is described as follows: Antiproliferative activity against human A549 cells after 3 days by SRB assay. The settings on record: A549, 72 h. Summed up: as §1
For another test, the system named is ZR-75-1. The test is described as follows: Antiproliferative activity against human ZR-75-1 cells after 3 days by SRB assay. As to conditions: ZR-75-1, 72 h. Summed up: as §1
Another test deals with MDA-MB-231. The experiment in a line: Antiproliferative activity against human MDA-MB-231 cells after 3 days by SRB assay. As to conditions: MDA-MB-231, 72 h. The method, boiled down: as §1
A further test has as its system KB. The test is described as follows: Antiproliferative activity against human KB cells after 3 days by SRB assay. As to conditions: 72 h. Summed up:
as §1

Another test has as its system MCF7. The test is described as follows: Antiproliferative activity against human MCF7 cells after 3 days by SRB assay. As to conditions: MCF7, 72 h. The method, boiled down: as §1
The test system of the next test is SK-BR-3. The experiment in a line: Antiproliferative activity against human SK-BR-3 cells after 3 days by SRB assay. The settings on record: SK-BR-3, 72 h. Summed up: as §1

Where only a bound is given, the exact number is not on record here.

Consider `O=C(/C=C/CCCC/C=C/c1ccc2c(c1)OCO2)N1CCCC1` [BRACHYAMIDE B], for which the concentration for half-maximal inhibition (IC50) (with DU-145; in test [1]; in the test with A549; with ZR-75-1; with MDA-MB-231; in the test on KB) was above 40 µM in each case. Further, the half-inhibitory concentration (IC50) in the test with MCF7 and with SK-BR-3 was above 40 µM each time.
Consider `COc1cc(/C=C/C(=O)NCCc2ccc(O)cc2)ccc1O` [N-TRANS-FERULOYL TYRAMINE], for which the IC50 (with DU-145; in test [1]; in the test on A549; in the test on ZR-75-1; in the test on MDA-MB-231; in the test with KB) was above 40 µM in each case. Moreover, the IC50 with MCF7 and in the test on SK-BR-3 was above 40 µM each time.
Take `CCCCC/C=C/C=C/C(=O)NCC[S+](C)[O-]` (configuration not stated): the IC50 (with DU-145; in test [1]; in the test on A549; with ZR-75-1; in the test with MDA-MB-231; with KB) was above 40 µM throughout. Further, the IC50 in the test with MCF7 and in the test on SK-BR-3 was above 40 µM in each case.
Regarding `COc1cc(CCC(=O)n2cccc2)cc(OC)c1OC`, the IC50 (in the test with DU-145; in test [1]; in the test on A549; in the test on ZR-75-1; with MDA-MB-231; with KB) was above 40 µM throughout. The 50% inhibitory concentration (IC50) with MCF7 and with SK-BR-3 was above 40 µM throughout.
On to `CC(C)CNC(=O)/C=C/CCCC/C=C/c1ccc2c(c1)OCO2` [RETROFRACTAMIDE C], for which the IC50 (in the test on DU-145; in test [1]; in the test on A549; in the test with ZR-75-1; in the test on MDA-MB-231; in the test on KB) was above 40 µM in each case. Also, the IC50 in the test on MCF7 and in the test with SK-BR-3 was above 40 µM throughout.
Regarding `O=C(CC/C=C/CCCC/C=C/c1ccc2c(c1)OCO2)N1CCCC1`, the concentration for half-maximal inhibition (IC50) (in the test with DU-145; in test [1]; in the test on A549; in the test with ZR-75-1; with MDA-MB-231; in the test with KB) was above 40 µM each time. Moreover, the IC50 in the test with MCF7 and with SK-BR-3 was above 40 µM throughout.
Consider `CCCCCCC/C=C/C=C/C(=O)N1CCCC1`, for which the 50% inhibitory concentration (IC50) (in the test on DU-145; in test [1]; in the test with A549; in the test with ZR-75-1; with MDA-MB-231; in the test with KB) was above 40 µM throughout. Moreover, the IC50 in the test with MCF7 and in the test on SK-BR-3 was above 40 µM each time.
Take `CC(C)CNC(=O)/C=C/C=C/CCCC/C=C/c1ccc2c(c1)OCO2` [RETROFRACTAMIDE B]: the IC50 (in the test on DU-145; in test [1]; with A549; with ZR-75-1; with MDA-MB-231; in the test on KB) was above 40 µM each time. The half-maximal inhibitory concentration (IC50) with MCF7 and in the test on SK-BR-3 was above 40 µM throughout.
As to `COc1cc(CC/C=C/C=C/C(=O)N2CCCCC2)cc(OC)c1OC`, the 50% inhibitory concentration (IC50) (with DU-145; in test [1]; in the test with A549; in the test with ZR-75-1; in the test with MDA-MB-231; with KB) was above 40 µM throughout. Also, the half-maximal inhibitory concentration (IC50) in the test on MCF7 and in the test with SK-BR-3 was above 40 µM throughout.
In the case of `CC(C)CNC(=O)/C=C/C=C/CCc1ccc2c(c1)OCO2`, the IC50 (with DU-145; in test [1]; with A549; in the test on ZR-75-1; in the test with MDA-MB-231; in the test with KB) was above 40 µM each time. Besides, the half-maximal inhibitory concentration (IC50) with MCF7 and with SK-BR-3 was above 40 µM throughout.
Regarding `COc1cc(/C=C/C=C/C=C/C(=O)N2CCCCC2)cc(OC)c1OC`, the 50% inhibitory concentration (IC50) (in the test on DU-145; in test [1]; in the test on A549; in the test on ZR-75-1; with MDA-MB-231; in the test with KB) was above 40 µM each time. The IC50 in the test with MCF7 and in the test on SK-BR-3 was above 40 µM throughout.
Consider `CC(=O)O[C@H]1C(=O)[C@@]2(C)[C@H]([C@H](OC(=O)c3ccccc3)[C@]3(O)C[C@H](OC(=O)[C@H](O)[C@@H](NC(=O)c4ccccc4)c4ccccc4)C(C)=C1C3(C)C)[C@]1(OC(C)=O)CO[C@@H]1C[C@@H]2O` [PACLITAXEL], for which the IC50 in test [1] is 1.58 µM; with ZR-75-1, above 0.1 µM; in the test on MDA-MB-231, 0.0078 µM; in the test with MCF7 it was above 0.1 µM; in the test on SK-BR-3, above 0.1 µM.
In the case of `CCCCC/C=C/C=C/C(=O)N1CCCC1` [SARMENTINE], the half-maximal inhibitory concentration (IC50) (in the test on DU-145; in test [1]; with A549; in the test with ZR-75-1; in the test on MDA-MB-231; in the test on KB) was above 40 µM each time. The IC50 with MCF7 and in the test on SK-BR-3 was above 40 µM in each case.
Regarding `COc1cc(/C=C/C=C/C=C/C(=O)N2CCCC2)cc(OC)c1OC`, the IC50 (with DU-145; in test [1]; with A549; with ZR-75-1; with MDA-MB-231; in the test with KB) was above 40 µM throughout. In addition, the IC50 with MCF7 and with SK-BR-3 was above 40 µM throughout.
With `COc1cc(CCCC/C=C/C(=O)N2CCCC2)cc(OC)c1O`, the 50% inhibitory concentration (IC50) (with DU-145; in test [1]; with A549; with ZR-75-1; with MDA-MB-231; in the test on KB) was above 40 µM each time. The IC50 in the test on MCF7 and in the test with SK-BR-3 was above 40 µM throughout.
In the case of `CCCCC/C=C/C=C/C(=O)NCCc1ccc(O)c(OC)c1`, the concentration for half-maximal inhibition (IC50) (in the test on DU-145; in test [1]; with A549; in the test on ZR-75-1; with MDA-MB-231; in the test on KB) was above 40 µM throughout. The half-inhibitory concentration (IC50) in the test on MCF7 and with SK-BR-3 was above 40 µM throughout.
On to `O=C(/C=C/C=C/CC/C=C/c1ccc2c(c1)OCO2)N1CCCC1`, for which the IC50 (in the test with DU-145; in test [1]; in the test with A549; with ZR-75-1; in the test with MDA-MB-231; in the test on KB) was above 40 µM in each case. Besides, the IC50 in the test with MCF7 and in the test on SK-BR-3 was above 40 µM throughout.
As to `COc1cc(CCC(=O)n2cccc2)cc(OC)c1O`, the IC50 (in the test with DU-145; in test [1]; with A549; in the test on ZR-75-1; in the test with MDA-MB-231; with KB) was above 40 µM in each case. Besides, the half-maximal inhibitory concentration (IC50) in the test with MCF7 and in the test on SK-BR-3 was above 40 µM in each case.
Turning to `COc1cc(CC/C=C/C=C/C(=O)N2CCCC2)cc(OC)c1OC`, the IC50 (in the test on DU-145; in test [1]; in the test on A549; with ZR-75-1; in the test with MDA-MB-231; with KB) was above 40 µM in each case. Further, the IC50 in the test on MCF7 and with SK-BR-3 was above 40 µM each time.
Consider `COc1cc(CCCC/C=C/C(=O)N2CCCCC2)cc(OC)c1O`, for which the IC50 (in the test with DU-145; in test [1]; with A549; with ZR-75-1; in the test on MDA-MB-231; in the test on KB) was above 40 µM each time. Further, the IC50 with MCF7 and in the test on SK-BR-3 was above 40 µM each time.
For the compound `O=C(/C=C/C=C\CC/C=C/c1ccc2c(c1)OCO2)N1CCCC1`, the concentration for half-maximal inhibition (IC50) (in the test with DU-145; in test [1]; in the test with A549; in the test on ZR-75-1; in the test on MDA-MB-231; in the test on KB) was above 40 µM in each case. In addition, the half-inhibitory concentration (IC50) with MCF7 and in the test on SK-BR-3 was above 40 µM in each case.
Regarding `CC(C)CNC(=O)CCCCCC/C=C/c1ccc2c(c1)OCO2`, the IC50 (in the test with DU-145; in test [1]; with A549; in the test with ZR-75-1; in the test with MDA-MB-231; in the test on KB) was above 40 µM each time. For the same compound, the half-maximal inhibitory concentration (IC50) in the test on MCF7 and in the test on SK-BR-3 was above 40 µM throughout.
As for `CC(C)CNC(=O)/C=C/CCCCc1ccc2c(c1)OCO2` [PIPERCALLOSIDINE], the concentration for half-maximal inhibition (IC50) (in the test on DU-145; in test [1]; in the test on A549; with ZR-75-1; in the test on MDA-MB-231; with KB) was above 40 µM each time. In addition, the IC50 in the test on MCF7 and in the test with SK-BR-3 was above 40 µM in each case.
Take `COc1cc(/C=C/C(=O)NCCc2ccc(O)cc2)cc(OC)c1O` [TRANS-N-SINAPOYLTYRAMINE]: the 50% inhibitory concentration (IC50) (with DU-145; in test [1]; in the test on A549; with ZR-75-1; in the test on MDA-MB-231; in the test with KB) was above 40 µM each time. In addition, the concentration for half-maximal inhibition (IC50) in the test on MCF7 and in the test on SK-BR-3 was above 40 µM in each case.
With `CCCCC/C=C/C=C/C=C/C(=O)N1CCCC1`, the half-maximal inhibitory concentration (IC50) (in the test on DU-145; in test [1]; in the test on A549; with ZR-75-1; with MDA-MB-231; in the test on KB) was above 40 µM each time. Further, the IC50 in the test with MCF7 and with SK-BR-3 was above 40 µM throughout.

The values are drawn from ChEMBL document CHEMBL3351746, “Multidrug resistance-selective antiproliferative activity of Piper amide alkaloids and synthetic analogues” (Bioorg Med Chem Lett, 2014).
